hERG rescue: shields human hERG channel from block by proarrhythmic agents; CHO-hERG, FluxOR thallium flux, dofetilide IC70 present; 310,000 compounds, 0.51% hits; activation (rescue from dofetilide block), less the hit threshold, % at 10 µM;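 active = activation above the mean of controls blocked by dofetilide plus 5 SD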;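 also: thallium influx through hERG after potassium depolarization seen as dye fluorescence rise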
KCNQ1 block: blocks the human KCNQ1 potassium channel | AID 2642 | CHO-K1 KCNQ1, FluxOR thallium flux fluorescence; stronger effect = higher value | 310,000 compounds, 1.3% hits | B-score at 10 µM;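 active = compounds whose thallium flux B-score, printed positive for inhibition, exceeds three library SD while starting fluorescence stays within three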;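 also: channel opened by potassium depolarization with thallium stimulus after 20 min compound exposure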
Kir21 inh: Kir2.1 (mouse) channel inhibition | AID 1672 | B-score at 10 µM | HEK293-Kir2.1, FluxOR thallium flux fluorescence; stronger effect = lower value | 310,000 compounds, 0.85% hits;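 active = fluorescence ratio B-score at or below minus 3 SD of library scores, with starting-brightness B-score within 2 SD, cut at about -4.2 in these data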;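 also: channel flux triggered by added potassium and thallium sulfate stimulus; B-score of peak minus minimum fluorescence over baseline after thallium stimulus; more negative B-score means stronger Kir2.1 block with less thallium influx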
KCNQ1 pot: human KCNQ1 channel potentiation or activation. P51787. CHO-K1 KCNQ1, thallium flux FluxOR fluorescence; stronger effect = higher value. B-score at 10 µM. 310,000 compounds, 0.35% hits;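 active = fluorescence ratio B-score, a plate-corrected score, at least three library SD, with initial intensity B-score within 5 SD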
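Assay system: CHO-K1 cells stably expressing KCNQ1; Medium: assay buffer with matched DMSO; Also added: K+/Tl+ depolarizing stimulus; Dosing: single dose; Timing: dye 90 min, compound 20 min, room temperature; Measured by: kinetic FluxOR thallium fluorescence, 10-s 1-Hz baseline, 110-s post-stimulus read; Read-out: peak-minus-minimum fluorescence over initial fluorescence, negative-control normalized, B-scored.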
KCNK3 block: human KCNK3 channel inhibition, primary screen. B-score at 10 µM. 340,000 compounds, 0.84% hits. CHO-KCNK3 thallium flux, FluxOR fluorescence; stronger effect = lower value. AID 602410;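 active = B-score under library mean minus 4 SD, starting fluorescence ratio at most library mean plus 5 SD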;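 also: more negative B-score means stronger inhibition of thallium flux through KCNK3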
Target sequence (O14649 whole entry, looked up): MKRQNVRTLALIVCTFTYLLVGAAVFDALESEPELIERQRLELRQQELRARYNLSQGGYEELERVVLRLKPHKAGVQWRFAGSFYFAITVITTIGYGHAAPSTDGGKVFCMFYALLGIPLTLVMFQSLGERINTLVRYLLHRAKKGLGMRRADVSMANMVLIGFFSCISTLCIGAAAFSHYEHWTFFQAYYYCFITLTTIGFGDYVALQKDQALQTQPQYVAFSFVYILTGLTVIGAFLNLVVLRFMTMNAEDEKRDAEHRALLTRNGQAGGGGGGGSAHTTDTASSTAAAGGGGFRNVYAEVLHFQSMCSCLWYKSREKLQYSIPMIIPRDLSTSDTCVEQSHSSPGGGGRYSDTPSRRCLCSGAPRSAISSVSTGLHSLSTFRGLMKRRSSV
KCNK9 inh-1: human KCNK9 channel inhibition; 310,000 compounds, 1.2% hits; HEK293 KCNK9, FluxOR thallium flux fluorescence; stronger effect = lower value; B-score at 10 µM; Q9NPC2;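 active = ratio B-score over 3 SD below the library mean, with starting fluorescence within 5 SD of its mean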;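 also: negative B-score means less thallium flux so channel inhibition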
hERG ctr: blocks human hERG, in counter-screen for Kir2.1 inhibitors; shares compounds with Kir21 inh; 320 compounds, 20% hits; hERG-expressing cells, thallium flux; AID 2236; inhibition, % at 10 µM;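 also: host cells are CHO cells stably expressing hERG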
KCNK9 inh-2: selectivity of Kir2.1 inhibitors: effect on human KCNK9. KCNK9-expressing cells, ion flux inhibition. 320 compounds, 5% hits. AID 2329. inhibition, % at 10 µM. shares compounds with Kir21 inh
Kir2-1 patch inh: inhibitors of mouse Kir2.1 potassium channel. shares compounds with Kir21 inh. Kir2.1 cells, automated patch-clamp current inhibition. inhibition, % at 25 µM. 320 compounds, 71% hits
* hit, by the source's call. Shown are actives, neighbours in structure and some others; about 3.8% of the full set was active somewhere. Unless noted, no rule for the calls is given here.

What do the screens show for `COc1ccccc1-c1sc2ccccc2c1C#Cc1ccc(N(C)C)cc1`?
KCNK3 block: inactive

Results for Nc1nc(C2CCCN2S(=O)(=O)c2ccc(Cl)cc2)cs1 (centres undefined) ?
hERG rescue: -4.3; KCNQ1 block: inactive; Kir21 inh: -6.57*; KCNQ1 pot: inactive; KCNK3 block: inactive; KCNK9 inh-1: inactive; hERG ctr: inactive; KCNK9 inh-2: inactive; Kir2-1 patch inh: 13.9%*

How did Cc1nnc(NC(=O)CSc2nnc3ncccn23)s1 do in these assays?
hERG rescue: -0.8; KCNQ1 block: inactive; Kir21 inh: 0.19; KCNQ1 pot: inactive; KCNK3 block: inactive; KCNK9 inh-1: inactive

Results for CC(=O)c1ccc(NC(=O)C(C)OC(=O)c2cccc(-n3cnnn3)c2)cc1 (centres undefined) ?
hERG rescue: -7.1; KCNQ1 block: inactive; Kir21 inh: 0.43; KCNQ1 pot: inactive; KCNK3 block: inactive; KCNK9 inh-1: inactive

How did COc1cn(-c2ccccc2)nc1C(=O)Nc1ccc(C)cc1Cl do in these assays?
hERG rescue: -2.5; KCNQ1 block: inactive; Kir21 inh: 1.59; KCNQ1 pot: inactive; KCNK3 block: inactive; KCNK9 inh-1: inactive

Results for CCOCc1cn(CC(=O)c2ccc([N+](=O)[O-])cc2)c(C)nc1=N ?
hERG rescue: -6.3; KCNQ1 block: inactive; Kir21 inh: 3.15; KCNQ1 pot: inactive; KCNK3 block: inactive; KCNK9 inh-1: inactive; hERG ctr: inactive; KCNK9 inh-2: inactive; Kir2-1 patch inh: inactive

How did CCOC(=O)c1ccc2c(c1)n(CC)c(/C=C/N(C)c1ccccc1)[n+]2CC do in these assays?
hERG rescue: -28.7; KCNQ1 block: 8*; Kir21 inh: 0.62; KCNQ1 pot: inactive; KCNK3 block: inactive; KCNK9 inh-1: inactive

Results for CC(=O)N1Cc2ccccc2C(C)CC12CCCC2 (centres undefined) ?
hERG rescue: -8.0; KCNQ1 block: inactive; Kir21 inh: -5.1*; KCNQ1 pot: inactive; KCNK3 block: inactive; KCNK9 inh-1: inactive

How did COc1cc(CNCCc2ccc(F)cc2)ccc1OCc1ccc(Cl)nc1 do in these assays?
hERG rescue: -12.6; KCNQ1 block: inactive; Kir21 inh: -8.19*; KCNQ1 pot: inactive; KCNK3 block: inactive; KCNK9 inh-1: inactive; hERG ctr: 59.0%*; KCNK9 inh-2: inactive; Kir2-1 patch inh: 56.2%*

What do the screens show for `O=C(CC1=NCCNC(c2ccccc2)C1)c1ccccc1O` (centres undefined)?
hERG rescue: -11.4; KCNQ1 block: inactive; Kir21 inh: -5.98*; KCNQ1 pot: inactive; KCNK3 block: inactive; KCNK9 inh-1: inactive

How did CCN(CC)C(=O)CSc1ncnc2c1nnn2-c1ccc(OC)cc1 do in these assays?
hERG rescue: -9.9; KCNQ1 block: inactive; Kir21 inh: 0.34; KCNQ1 pot: inactive; KCNK3 block: inactive; KCNK9 inh-1: inactive

Results for O=C(CCN1C(=O)/C(=C\C=C\c2ccccc2)SC1=S)Nc1cccc(C(=O)O)c1 ?
hERG rescue: 44.8*; KCNQ1 block: inactive; Kir21 inh: -0.26; KCNQ1 pot: inactive; KCNK3 block: inactive; KCNK9 inh-1: inactive

What do the screens show for `CCCCN(CCCNC(=O)CN1C(=O)COc2ccc(S(=O)(=O)N3CCC(C)CC3)cc21)Cc1ccccc1`?
hERG rescue: -11.5; KCNQ1 block: inactive; Kir21 inh: -5.72*; KCNQ1 pot: inactive; KCNK3 block: inactive; KCNK9 inh-1: inactive; hERG ctr: inactive; KCNK9 inh-2: inactive; Kir2-1 patch inh: inactive

How did COc1ccc2ccccc2c1CNCc1ccc(C)cc1 do in these assays?
hERG rescue: -3.8; KCNQ1 block: inactive; Kir21 inh: -9.11*; KCNQ1 pot: inactive; KCNK3 block: inactive; KCNK9 inh-1: inactive; hERG ctr: inactive; KCNK9 inh-2: inactive; Kir2-1 patch inh: 40.7%*

How did COc1ccc(CN2CC(C(=O)N3CC(C)CC(C)C3)CC2=O)cc1 (centres undefined) do in these assays?
hERG rescue: -7.8; KCNQ1 block: inactive; Kir21 inh: 0.32; KCNQ1 pot: inactive; KCNK3 block: inactive; KCNK9 inh-1: inactive

What do the screens show for `COc1ccc(F)cc1S(=O)(=O)N1CC(C)CC(C)C1` (centres undefined)?
hERG rescue: -10.4; KCNQ1 block: inactive; Kir21 inh: -6.23*; KCNQ1 pot: inactive; KCNK3 block: inactive; KCNK9 inh-1: inactive; hERG ctr: inactive; KCNK9 inh-2: inactive; Kir2-1 patch inh: 36.9%*

How did CCOc1ccc2c(C)cc(=O)oc2c1OCC do in these assays?
hERG rescue: -3.6; KCNQ1 block: inactive; Kir21 inh: 1.11; KCNQ1 pot: inactive; KCNK3 block: inactive; KCNK9 inh-1: inactive

How did COc1cc2c(c(OC)c1OC)C(c1ccccc1C)CC(=O)O2 (centres undefined) do in these assays?
KCNK3 block: inactive

How did COC(=O)c1[nH]nc(C(=O)OC(C)(C)C)c1-c1ccccc1 do in these assays?
hERG rescue: -10.1; KCNQ1 block: inactive; Kir21 inh: 0.01; KCNQ1 pot: inactive; KCNK3 block: inactive; KCNK9 inh-1: inactive

Results for Cc1ccc(N2C(=O)CC(N3CCc4ccccc43)C2=O)cc1Cl (centres undefined) ?
hERG rescue: -2.2; KCNQ1 block: inactive; Kir21 inh: 2.46; KCNQ1 pot: inactive; KCNK3 block: inactive; KCNK9 inh-1: inactive

What do the screens show for `O=C1C=C(NCc2ccccc2)c2ccccc2C1=O`?
hERG rescue: -12.6; KCNQ1 block: inactive; Kir21 inh: 1.26; KCNQ1 pot: 12*; KCNK3 block: inactive; KCNK9 inh-1: inactive

Results for COc1ccc(CCc2nnc(N)s2)cc1OC ?
hERG rescue: -1.9; KCNQ1 block: inactive; Kir21 inh: 1.24; KCNQ1 pot: inactive; KCNK3 block: inactive; KCNK9 inh-1: inactive

How did C/C=C/c1ccc(OCCCCN(C)Cc2ccccc2)c(OC)c1 do in these assays?
hERG rescue: -11.6; KCNQ1 block: inactive; Kir21 inh: -9.87*; KCNQ1 pot: inactive; KCNK3 block: inactive; KCNK9 inh-1: inactive; hERG ctr: 62.0%*; KCNK9 inh-2: inactive; Kir2-1 patch inh: 45.7%*
